Measured values taken from ChEMBL document CHEMBL4020830, “Design, Synthesis, and Evaluation of a Novel Series of Indole Sulfonamide Peroxisome Proliferator Activated Receptor (PPAR) α/γ/δ Triple Activators: Discovery of Lanifibranor, a New Antifibrotic Clinical Candidate” (J Med Chem, 2018).
In brackets after ≈: the same amount, converted by molar mass. Activity calls are given as the source filed them. The rule behind the calls is not given here.

Tests used:
[1] = target: T1, Peroxisome proliferator-activated receptor alpha (Homo sapiens, UniProt Q07869); assay: Transactivation of human GAL4-fused PPARalpha LBD expressed in African green monkey COS7 cells co-expressing 5Gal4 pGL3 TK Luc after overnight incubation by luciferase reporter gene assay; assay type: cell-based
T1 sequence (Q07869 whole entry): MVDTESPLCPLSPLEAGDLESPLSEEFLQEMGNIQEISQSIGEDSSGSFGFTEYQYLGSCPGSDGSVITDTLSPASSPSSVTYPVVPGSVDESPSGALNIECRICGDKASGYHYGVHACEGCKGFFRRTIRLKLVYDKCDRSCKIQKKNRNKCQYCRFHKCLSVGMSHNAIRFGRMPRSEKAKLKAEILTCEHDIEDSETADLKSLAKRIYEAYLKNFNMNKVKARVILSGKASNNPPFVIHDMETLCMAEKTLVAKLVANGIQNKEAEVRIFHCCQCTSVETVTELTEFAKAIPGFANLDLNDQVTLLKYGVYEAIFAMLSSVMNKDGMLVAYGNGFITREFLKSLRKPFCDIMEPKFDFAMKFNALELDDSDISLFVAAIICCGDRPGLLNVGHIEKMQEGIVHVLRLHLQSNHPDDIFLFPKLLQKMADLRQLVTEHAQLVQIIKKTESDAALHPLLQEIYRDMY
In short: (§1)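 Cell-based Gal-4 transactivation assay in COS-7 cells transfected with PPARα, PPARδ or PPARγ ligand-binding domain. EC50 and Emax were derived, with Emax as maximum activation in percent of control. EC50s are means of at least two independent experiments performed in triplicate.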

[2] = target: T2, Peroxisome proliferator-activated receptor alpha (Homo sapiens) (UniProt Q07869); assay: Transactivation of human GAL4-fused PPARalpha LBD expressed in African green monkey COS7 cells co-expressing 5Gal4 pGL3 TK Luc after overnight incubation by luciferase reporter gene assay relative to fenofibric acid; assay type: cell-based; in short: as §1
T2 sequence (whole entry): T1 sequence (Q07869 whole entry)

[3] = target: T3, Peroxisome proliferator-activated receptor gamma (Homo sapiens) (UniProt P37231); assay: Transactivation of human GAL4-fused PPARgamma LBD expressed in African green monkey COS7 cells co-expressing 5Gal4 pGL3 TK Luc after overnight incubation by luciferase reporter gene assay relative to rosiglitazone; assay type: cell-based; in short: as §1
T3 sequence (whole entry): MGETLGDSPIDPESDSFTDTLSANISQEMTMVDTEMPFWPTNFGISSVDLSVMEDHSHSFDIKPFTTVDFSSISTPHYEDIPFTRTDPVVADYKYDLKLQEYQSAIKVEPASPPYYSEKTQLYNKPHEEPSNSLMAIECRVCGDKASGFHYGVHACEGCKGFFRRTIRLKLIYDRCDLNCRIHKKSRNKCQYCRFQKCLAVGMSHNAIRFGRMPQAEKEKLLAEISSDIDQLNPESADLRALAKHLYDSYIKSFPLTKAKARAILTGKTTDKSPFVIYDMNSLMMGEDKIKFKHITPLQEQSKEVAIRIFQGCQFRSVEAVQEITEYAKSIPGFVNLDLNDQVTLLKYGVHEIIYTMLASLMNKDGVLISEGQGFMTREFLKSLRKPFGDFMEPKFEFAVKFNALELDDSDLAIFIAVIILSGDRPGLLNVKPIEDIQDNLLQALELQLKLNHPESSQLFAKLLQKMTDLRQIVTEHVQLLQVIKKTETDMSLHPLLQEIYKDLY

[4] = Apparent permeability from apical to basolateral side in human Caco2 cells at 10 uM after 2 hrs by LC-MS/MS analysis; assay type: ADME, cell-based, Caco-2
[5] = Apparent permeability from basolateral to apical side in human Caco2 cells at 10 uM after 2 hrs by LC-MS/MS analysis; assay type: ADME, cell-based, Caco-2
[6] = Aqueous solubility in fasted state simulated intestinal fluid; assay type: physicochemical
[7] = target: T2, Peroxisome proliferator-activated receptor alpha (Homo sapiens); assay: Transactivation of PPARalpha in human HuH7 cells assessed increase in [14C]oleate beta-oxidation at 30 uM preincubated for 48 hrs followed by [14C]oleate addition during last 2 hrs of incubation period relative to control; assay type: cell-based
In short: (§2)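 Fatty acid beta-oxidation was used as the functional read-out. PPARα activity was tested in human hepatoma HuH7 cells and PPARδ activity in mouse myoblast C2C12 cells, at 1, 3, 10 and 30 µM. Values are % beta-oxidation, mean of at least 2 independent experiments run in triplicate, with single-experiment values flagged.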

[8] = target: T4, Peroxisome proliferator-activated receptor delta (Mus musculus) (UniProt P35396); assay: Transactivation of PPARdelta in mouse C2C12 cells assessed increase in [14C]oleate beta-oxidation at 30 uM preincubated for 48 hrs followed by [14C]oleate addition during last 2 hrs of incubation period relative to control; assay type: cell-based; in short: as §2
T4 sequence (whole entry): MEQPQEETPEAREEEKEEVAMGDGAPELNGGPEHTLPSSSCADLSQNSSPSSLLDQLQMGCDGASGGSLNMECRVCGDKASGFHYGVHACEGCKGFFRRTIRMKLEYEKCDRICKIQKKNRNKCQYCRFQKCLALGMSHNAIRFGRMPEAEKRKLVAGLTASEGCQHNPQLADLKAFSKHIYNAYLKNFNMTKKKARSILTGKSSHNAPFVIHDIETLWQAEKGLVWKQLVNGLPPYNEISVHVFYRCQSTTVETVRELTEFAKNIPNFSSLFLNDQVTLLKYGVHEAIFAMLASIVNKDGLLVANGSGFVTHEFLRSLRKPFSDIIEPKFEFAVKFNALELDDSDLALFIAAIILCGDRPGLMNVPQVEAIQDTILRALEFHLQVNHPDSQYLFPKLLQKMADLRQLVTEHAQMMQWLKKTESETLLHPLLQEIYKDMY

[9] = Tmax in C57Bl6 mouse at 10 mg/kg, po administered as single oral dose; assay type: ADME, organism-based; conditions: in vivo
In short: (§3)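 Single oral dose of 10 mg/kg in methyl cellulose vehicle given to C57Bl6 mice. Plasma was sampled over a 24 h period. […]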

[10] = AUC (infinity) in C57Bl6 mouse at 10 mg/kg, po administered as single oral dose; assay type: ADME, organism-based; conditions: in vivo; in short: as §3
Mus musculus = assay: Hypolipidemic activity in C57BL/Ks mouse model of diabetic dyslipidemia assessed as decrease in plasma triglyceride level at 30 mg/kg, po qd administered via gavage for 10 days measured 4 hrs post last dose; assay type: functional, organism-based
In short: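 Homozygous male C57BL/Ks-db (db/db) mice were gavaged once daily at 10 or 30 mg/kg, for 5 or 10 days. Retro-orbital blood was drawn before treatment and 4 h after the last gavage. Glucose and triglycerides were measured in serum. Results are expressed as % variation on the final day versus the control group. Analysis was one-way ANOVA with Dunnett's test.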

[11] = target: T4, Peroxisome proliferator-activated receptor delta (Mus musculus); assay: Transactivation of mouse GAL4-fused PPARdelta LBD expressed in African green monkey COS7 cells co-expressing 5Gal4 pGL3 TK Luc after overnight incubation by luciferase reporter gene assay relative to GW501516; assay type: cell-based; in short: as §1
[12] = target: T5, Peroxisome proliferator-activated receptor gamma (Homo sapiens, UniProt P37231)
T5 sequence (P37231 whole entry): T3 sequence (whole entry)

[13] = target: T5, Peroxisome proliferator-activated receptor gamma; remark: listed apart in the source
[14] = target: T5, Peroxisome proliferator-activated receptor gamma; remark: listed apart in the source

Row | EC50 [1] | Emax [2] | Emax [3] | Papp A→B at 2 h, 10 µM ([4]; Caco-2) | Papp B→A at 2 h, 10 µM ([5]; Caco-2) | solubility [6] | Activity [7] | Activity [8] | Tmax [9] | AUC(0-inf) [10] | Papp ([4]; caco-2, 2 h, 10 µM) | Papp ([5]; caco-2, 2 h, 10 µM) | Emax [11] | EC50 [12] | EC50 [13] | EC50 [14] | SMILES | Activity (Mus musculus)
1 | 0.26 µM | 101% | 43% | 61 ×10⁻⁶ cm/s | 14.4 ×10⁻⁶ cm/s | 9 µM (≈ 3.27 µg/mL) | 96% | 27% | 1 h | 37300 ng·h/mL | – | – | – | – | – | – | O=C(O)CCc1cc2cc(Cl)ccc2n1S(=O)(=O)c1ccccc1 | Active
2 | 1.54 µM | 106% | 79% | – | – | 8.7 µM (≈ 3.78 µg/mL) | 120% | 55% | 1 h | 29400 ng·h/mL | 24 ×10⁻⁶ cm/s | 0.2 ×10⁻⁶ cm/s | 131% | 4.11 µM | 3.27 µM | 3.41 µM | O=C(O)CCCc1cc2cc(Cl)ccc2n1S(=O)(=O)c1ccc2ncsc2c1 [LANIFIBRANOR] | –
